# From PubChem
# mABHD4 FP: ABHD4 inhibitors, primary screen, biochemical, fluorescence polarization, mouse. (Lyso)-N-acylphosphatidylethanolamine lipase (Mus musculus), Q8VD66. inhibition, % at 8.92 µM. purified mABHD4, FP-Rh probe fluorescence polarization. 370,000 tested, 0.54% active;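 active = inhibition exceeding the mean over every tested compound plus 3 SD, cut at about 30% in these data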;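 note: 0% = plate median of compound wells and 100% = S159A mutant with DMSO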
#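 Assay system: Wild-type mouse ABHD4 protein | Medium: HEPES pH 7.0 buffer, 150 mM NaCl, 0.01% Pluronic F-127 | Incubation: Enzyme–compound pre-incubation 45 min, then probe 60 min, both 25 °C | Technique: Fluorescence polarization with parallel and perpendicular emission, 525/598 nm | Evaluation: % inhibition of FP-Rh probe binding versus controls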
# HTRA1 inh: HTRA1 serine protease inhibitors, primary screen, biochemical, fluorescence polarization, HTS; Q92743; recombinant HTRA1, FP-rhodamine activity-based probe; inhibition, % at 5.96 µM; 340,000 tested, 0.5% active; AID 504803, 2011; in the data active = inhibition above about 36%;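 note: 0% = enzyme with DMSO and 100% = wells lacking enzyme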
# Target sequence (Q92743 whole entry, looked up): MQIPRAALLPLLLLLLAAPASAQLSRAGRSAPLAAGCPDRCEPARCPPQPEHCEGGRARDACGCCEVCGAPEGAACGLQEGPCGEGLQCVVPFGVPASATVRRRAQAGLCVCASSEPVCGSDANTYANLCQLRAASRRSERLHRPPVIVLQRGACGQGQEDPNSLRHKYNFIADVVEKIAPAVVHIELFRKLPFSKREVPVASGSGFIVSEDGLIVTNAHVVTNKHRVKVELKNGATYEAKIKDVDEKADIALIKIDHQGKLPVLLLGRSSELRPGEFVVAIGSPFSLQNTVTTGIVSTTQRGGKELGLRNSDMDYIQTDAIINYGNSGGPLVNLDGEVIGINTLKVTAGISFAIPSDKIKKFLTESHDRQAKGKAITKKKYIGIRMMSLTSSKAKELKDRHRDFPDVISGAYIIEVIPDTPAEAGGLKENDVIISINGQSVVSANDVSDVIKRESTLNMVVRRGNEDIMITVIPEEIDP
# rCAG RNA binder: binders of r(CAG) RNA repeats, primary screen, biochemical, fluorescence; r(CAG) RNA repeat, TO-PRO-1 dye displacement fluorescence; inhibition, % at 3 µM; 370,000 tested, 1.3% active; AID 651821, 2012;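 active = inhibition above the plate cutoff, the mean of all test compounds on that plate plus 3 SD, cut at about 35% in these data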;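 note: 0% = DMSO alone and 100% = 100 µM mitoxantrone as full dye displacement; higher means more dye released from RNA so lower well fluorescence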
# SIAE inh: human SIAE inhibitors, primary screen, biochemical, fluorescence polarization, FP-Rh probe, 1536-well HTS; Sialate O-acetylesterase (Homo sapiens), Q9HAT2; SIAE FP-Rh probe binding; inhibition, % at 9.66 µM; 370,000 tested, 0.69% active;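 active = inhibition above a cutoff: mean of compounds within the control limits plus 3 SD of those, cut at about 17% in these data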;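 note: 0% = plate median of compound wells and 100% = probe without SIAE protein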
# TCR CD3 inh: inhibitors of human TCR-CD3 interaction, primary screen, biochemical, fluorescence, TAMRA-labeled TCR probe | T-cell receptor (TCR) | inhibition, % at 9.4 µM | 360,000 tested, 0.37% active; in the data active = inhibition above about 19%;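 note: recombinant mutant TCR 2C K166C tagged with TAMRA read by polarization; 0% = receptor in buffer alone and 100% = receptor with positive control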
# rCAG binder conf: small molecules binding CAG repeat RNA – biochemical, fluorescence, confirmation. shares compounds with rCAG RNA binder. r(CAG) RNA repeat, TO-PRO-1 dye displacement fluorescence. inhibition, % at 3 µM. 4,300 tested, 70% active. AID 652065, 2013;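 active = inhibition above a per-plate cutoff, the mean inhibition of sample wells plus 3 SD, cut at about 35% in these data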;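 note: loss of TO-PRO-1 fluorescence as compound displaces dye from 1x1 AA loop RNA; 0% = DMSO only wells and 100% = 100 µM mitoxantrone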
# DNA CAG counter: displacement of TO-PRO-1 from CAG DNA duplex, counter-screen for rCAG RNA repeat binder project, biochemical, fluorescence, TO-PRO-1 dye, d(CAG) DNA oligo; inhibition, % at 3 µM; AID 652068, 2013; d(CAG) DNA oligo TO-PRO-1 dye displacement; 4,300 tested, 94% active; shares compounds with rCAG RNA binder;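 active = inhibition above its plate's cutoff, the mean test-well inhibition plus 3 SD, cut at about 4.8% in these data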;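 note: 0% = DNA dye mix with DMSO and 100% = 100 µM mitoxantrone; hits displace the dye from DNA and so lower well fluorescence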
# * hit, by the source's call; x = no result shown. In the library only some 2.5% were active in any assay of this set; here they are far more common.
SMILES,mABHD4 FP,HTRA1 inh,rCAG RNA binder,SIAE inh,TCR CD3 inh,rCAG binder conf,DNA CAG counter
Clc1ccc(-c2nc3ccc(Br)cn3c2Cc2ccsc2)cc1,-7,x,43*,4,14,26,7.8*
O=C(O)CCCCCN1C(=O)/C(=C/c2cn(-c3ccccc3)nc2-c2cccs2)SC1=S,-2,-30,57*,-11,8,69*,39*
CSC1=C(C#N)C(c2ccccc2Cl)C2=C(N1)c1ccccc1C2=O (centres undefined),2,-2,1,6,0,x,x
CN(Cc1cccc(F)c1)C(=O)C1CC(=O)N(c2ccc3c(c2)OCCO3)C1 (centres undefined),8,1,-1,-1,-1,x,x
COc1ccc([C@H]2CC(=O)C=C(c3cccc(CO)c3)C2)cc1,2,-8,-7,9,-2,x,x
COc1ccc(CN(C)C(=O)COC(=O)c2c(C)nn(-c3ccc(F)cc3)c2Cl)cc1,1,-4,2,-1,6,x,x
O=C(NNC(=S)NC(=O)c1ccccc1Cl)c1cccc([N+](=O)[O-])c1,6,8,5,0,10,x,x
COc1cc(NC(=O)C2CCN(S(=O)(=O)c3ccc4[nH]c(=O)oc4c3)CC2)cc(OC)c1,2,-8,36*,10,0,23,9.2*
Cc1oc2c(cc(NS(=O)(=O)c3cccs3)c3ccccc32)c1C(=O)OC(C)C,-12,-37,37*,-6,0,32,9.5*
COc1ccc(/C=C2\C(=O)NC(=S)N2C(=O)c2ccc(C)cc2)cc1,-29,-69,58*,-55,-10,76*,35*
O=C(O)c1cc(N/N=C/C(Cl)=C/c2ccccc2)ccc1Cl,8,-4,57*,2,9,45*,18*
O=C(Nc1cccc(S(=O)(=O)N2CCOCC2)c1)c1cn(-c2ccccc2)nc1-c1ccccc1,-25,-57,14,-137,10,x,x
CN(C)C=NC(=O)c1cc(C(=O)c2ccc(Cl)cc2)c[nH]1,1,0,-1,4,10,x,x
CC(C)c1ccc(/C=C/c2[nH]c(=O)[nH]c(=O)c2[N+](=O)[O-])cc1,-26,-6,40*,-5,0,24,4
Cc1ccc(S(=O)(=O)c2cn(Cc3ccc(F)cc3)c3cc4c(cc3c2=O)OCO4)cc1,11,-18,14,-2,-7,x,x
c1coc(-c2nc3c([nH]2)CCc2nonc2-3)c1,12,2,42*,-5,17,9,3
CSCCC(NC(N)=O)C(=O)Nc1cccc(C#N)c1 (centres undefined),-3,9,8,0,-1,x,x
COc1cccc(OCc2cc(/C=N/Nc3ccc(C(=O)O)cc3)ccc2OC)c1,34*,-61,64*,3,0,74*,37*
CC1=CC(=O)c2ccccc2C1=O,3,2,2,-1,9,x,x
Oc1c(CN2CCOCC2)cc(COCc2ccccc2)c2cccnc12,15,28,-2,2,-10,x,x
CCOc1ccc(-n2c(=S)sc3c(=O)[nH]c(SCC(=O)C(C)(C)C)nc32)cc1,-1,-18,37*,-5,8,66*,30*
CCc1nnc(NS(=O)(=O)c2ccc(NC(=O)/C=C/c3ccc(F)cc3)cc2)s1,-40,-37,73*,-19,7,50*,20*
CCc1ccc(OC(C)c2nnc(SCC(=O)Nc3ncccc3C)n2C)cc1 (centres undefined),-7,-13,-6,7,3,x,x
CN(C)c1ccc(C(=O)/C=C/c2ccco2)cc1,8,4,14,10,2,x,x
Clc1cccc(Cc2c(-c3ccccc3)nc3ccc(Br)cn23)c1,-18,x,46*,-2,-2,38*,9.2*
SMILES,mABHD4 FP,HTRA1 inh,rCAG RNA binder,SIAE inh,TCR CD3 inh,rCAG binder conf,DNA CAG counter
O=C(O)CCN1C(=O)/C(=C\c2cccc(Oc3ccccc3)c2)SC1=S,-12,-44,62*,-9,4,78*,35*
O=C(O)Cn1cc(/C=C2/NC(=O)N(c3ccc(Cl)cc3)C2=O)c2ccccc21,4,-11,61*,1,-4,62*,21*
Cc1c(CCC(=O)O)c(=O)oc2cc(OCc3cccc(Cl)c3)ccc12,-15,-5,38*,-12,-2,36*,9.1*
Cc1cc(Cl)ccc1OCC(=O)Nc1ccccc1NS(=O)(=O)c1cccs1,-9,-8,42*,-2,1,51*,11*
O=C(Nc1cccc(Cl)c1)Nc1sccc1-c1nc2ccccc2s1,-60,x,35*,-21,-12,27,18*
CN(CC(=O)Nc1ccccc1Br)CC(=O)NC(c1ccccc1)c1ccccc1,-4,-25,-3,-8,8,x,x
Nc1ccc(CNC(=O)OCC2c3ccccc3-c3ccccc32)cc1,-1,-9,1,7,11,x,x
COc1ccc(Cc2nnc(NS(=O)(=O)c3ccc([N+](=O)[O-])cc3)s2)cc1,-3,-3,44*,3,8,49*,17*
O=C(O)CN1C(=O)/C(=C\c2cccc(OC(=O)c3ccco3)c2)SC1=S,3,2,28,-6,3,x,x
CC1(C(=O)NS(=O)(=O)c2ccc(F)cc2F)CCN1C(=O)Cc1ccccc1Cl (centres undefined),-1,x,7,-2,-4,x,x
CC(=O)C(=Cc1cn(-c2ccccc2)nc1-c1ccccc1)C(C)=O,5,2,0,4,7,x,x
Cc1cccc(Nc2nnc(SCC(=O)NC3CCCc4ccccc43)s2)c1C (centres undefined),0,-23,-2,4,4,x,x
O=C(Nc1nc(-c2ccco2)c(-c2ccco2)s1)c1c(F)cccc1Cl,5,26,78*,-7,7,28,14*
CC(C)(C)c1ccc(/C=N/Nc2ccc(C(=O)O)cc2)cc1,3,-9,39*,3,2,36*,8.8*
